How the values were obtained:
[1] = target: T1, Vitamin D3 receptor (Homo sapiens, UniProt P11473); assay: Antagonist activity at human VDR transfected in HEK293T cells measured after 24 hrs by luciferase reporter gene assay; assay type: cell-based, HEK-293T
T1 sequence (P11473 whole entry): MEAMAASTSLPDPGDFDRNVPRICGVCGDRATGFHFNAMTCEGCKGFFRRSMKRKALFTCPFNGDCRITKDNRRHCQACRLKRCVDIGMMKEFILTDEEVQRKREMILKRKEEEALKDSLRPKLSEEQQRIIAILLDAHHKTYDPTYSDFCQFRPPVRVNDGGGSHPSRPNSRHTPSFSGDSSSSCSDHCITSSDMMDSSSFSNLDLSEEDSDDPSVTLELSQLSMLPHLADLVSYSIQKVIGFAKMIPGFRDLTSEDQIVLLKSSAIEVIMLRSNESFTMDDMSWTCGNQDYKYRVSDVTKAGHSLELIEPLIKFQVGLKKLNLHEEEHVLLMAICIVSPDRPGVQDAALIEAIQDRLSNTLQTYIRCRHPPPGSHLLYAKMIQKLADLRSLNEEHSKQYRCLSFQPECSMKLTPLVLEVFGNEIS

[2] = target: T2, Bile acid receptor (Homo sapiens, UniProt Q96RI1); assay: Agonist activity at human FXR expressed in human HuH7 cells by luciferase reporter gene assay; assay type: cell-based, Huh-7
T2 sequence (Q96RI1 whole entry): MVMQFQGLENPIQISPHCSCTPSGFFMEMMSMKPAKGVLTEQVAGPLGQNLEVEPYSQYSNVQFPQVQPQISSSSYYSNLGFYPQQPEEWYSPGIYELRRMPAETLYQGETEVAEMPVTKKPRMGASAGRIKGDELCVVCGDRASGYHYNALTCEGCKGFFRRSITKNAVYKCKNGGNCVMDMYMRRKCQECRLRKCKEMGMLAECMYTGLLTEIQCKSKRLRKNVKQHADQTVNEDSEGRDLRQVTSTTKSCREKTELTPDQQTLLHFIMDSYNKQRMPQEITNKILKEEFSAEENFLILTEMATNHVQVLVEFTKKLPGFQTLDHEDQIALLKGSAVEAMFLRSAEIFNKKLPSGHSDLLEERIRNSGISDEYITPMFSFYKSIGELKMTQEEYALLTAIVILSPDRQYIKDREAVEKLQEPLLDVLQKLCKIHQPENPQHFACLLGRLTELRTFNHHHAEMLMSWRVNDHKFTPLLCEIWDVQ

[3] = system: Huh-7; assay: Cytotoxicity against human HuH7 cells assessed as cell viability by MTT assay; assay type: cell-based
[4] = system: HEK-293T; assay: Cytotoxicity against human HEK293T cells assessed as cell viability by MTT assay; assay type: cell-based
[5] = target: T2, Bile acid receptor; assay: Agonist activity at GST-fused FXR-LBD (unknown origin) incubated with Fluorecein-SRC2-2 coactivator peptide as substrate by TR-FRET assay
[6] = Cytotoxicity against mouse ST-2 cells assessed as cell viability upto 5 uM incubated for 12 days by WST-8 assay; assay type: cell-based; conditions: 288 h
In short: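 ST-2 mesenchymal stem cells kept 12 days in RPMI-1640 medium containing compound at 0–10 μM. Viability read by WST-8 assay and expressed relative to untreated (0 μM) cells set as 100%. Means ± S.D., n=5.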

IC50 [1] | EC50 [2] | EC50 [5] | SMILES | Activity [3] | Activity [4] | Activity [6]
> 10000 nM |  |  | CC(C)c1onc(-c2c(Cl)cccc2Cl)c1COc1ccc(/C=C/c2cccc(C(=O)O)c2)c(Cl)c1 |  |  | 
 | 13 nM | 24.8 nM | CC(C)c1onc(-c2c(Cl)cccc2Cl)c1COc1ccc(-c2nc3ccc(C(=O)O)cc3n2CC(C)(C)C)cc1 | Toxic | Toxic | 
 |  |  | CC(C)c1onc(-c2c(Cl)cccc2Cl)c1COc1ccc(-c2nc3cc(C(=O)O)ccc3n2C)cc1 | Toxic | Toxic | 
 |  |  | CC(C)c1onc(-c2c(Cl)cccc2Cl)c1COc1ccc(-c2nc3ccc(C(=O)O)cc3n2C(C)C)cc1 | Toxic | Toxic | 
 |  |  | CC(C)c1onc(-c2c(Cl)cccc2Cl)c1COc1ccc(-c2nc3ccc(C(=O)O)cc3n2CC2CCCCC2)c(Cl)c1 | Toxic | Toxic | 
 |  |  | CCCn1c(-c2ccc(OCc3c(-c4c(Cl)cccc4Cl)noc3C(C)C)cc2)nc2ccc(C(=O)O)cc21 | Toxic | Toxic | 
 |  |  | CC(C)c1onc(-c2c(Cl)cccc2Cl)c1COc1ccc(-c2nc3ccc(C(=O)O)cc3n2C2CCC2)cc1 | Toxic | Toxic | 
> 10000 nM |  |  | CCCC(CCC)n1c(-c2ccc(OCc3c(-c4c(Cl)cccc4Cl)noc3C(C)C)cc2)nc2ccc(C(=O)O)cc21 | Toxic | Toxic | 
 | 1.6 nM | 21.6 nM | CCC(CC)n1c(-c2ccc(OCc3c(-c4c(Cl)cccc4Cl)noc3C(C)C)cc2Cl)nc2ccc(C(=O)O)cc21 | Toxic | Toxic | 
 |  |  | CC(C)c1onc(-c2c(Cl)cccc2Cl)c1COc1ccc(-c2nc3ccc(C(=O)O)cc3n2CC2CCCCC2)cc1 | Toxic | Toxic | Non-Toxic
> 10000 nM |  |  | CC(=O)N1CCC(n2c(-c3ccc(OCc4c(-c5c(Cl)cccc5Cl)noc4C(C)C)cc3)nc3ccc(C(=O)O)cc32)CC1 | Toxic | Toxic | 
 |  |  | CCC(CC)n1c(-c2ccc(OCc3c(-c4c(Cl)cccc4Cl)noc3C(C)C)cc2)nc2ccc(C(=O)O)cc21 | Toxic | Toxic | Non-Toxic
> 10000 nM |  |  | CCC(CC)n1c(-c2ccc(OCc3c(-c4c(Cl)cccc4Cl)noc3C(C)C)cc2F)nc2ccc(C(=O)O)cc21 | Toxic | Toxic | 
 |  |  | CCn1c(-c2ccc(OCc3c(-c4c(Cl)cccc4Cl)noc3C(C)C)cc2)nc2ccc(C(=O)O)cc21 | Toxic | Toxic | 
 |  |  | CC(C)c1onc(-c2c(Cl)cccc2Cl)c1COc1ccc(-c2nc3ccc(C(=O)O)cc3n2C2CCCC2)cc1 | Toxic | Toxic | 
 |  |  | CC(C)c1onc(-c2c(Cl)cccc2Cl)c1COc1ccc(-c2nc3ccc(C(=O)O)cc3n2C2CCCCC2)cc1 | Toxic | Toxic | 
 |  |  | CC(C)c1onc(-c2c(Cl)cccc2Cl)c1COc1ccc(-c2nc3ccc(C(=O)O)cc3n2C2CC2)cc1 | Toxic | Toxic | 
 |  |  | CC(C)c1onc(-c2c(Cl)cccc2Cl)c1COc1ccc(-c2nc3ccc(C(=O)O)cc3n2C)cc1Cl | Toxic | Toxic | 
 |  |  | CC(C)c1onc(-c2c(Cl)cccc2Cl)c1COc1ccc(-c2nc3ccc(C(=O)O)cc3n2CC2CCCCC2)c(F)c1 | Toxic | Toxic | 
 |  |  | CC(C)c1onc(-c2c(Cl)cccc2Cl)c1COc1ccc(-c2nc3ccc(C(=O)O)cc3n2CC2CC2)cc1 | Toxic | Toxic | 
> 10000 nM |  |  | CC(=O)C1CCC(Cn2c(-c3ccc(OCc4c(-c5c(Cl)cccc5Cl)noc4C(C)C)cc3)nc3ccc(C(=O)O)cc32)CC1 (stereo not drawn) | Toxic | Toxic | 
 |  |  | CC(C)c1onc(-c2c(Cl)cccc2Cl)c1COc1ccc(-c2nc3ccc(C(=O)O)cc3n2C)cc1 | Toxic | Toxic | 
 |  |  | CC(C)c1onc(-c2c(Cl)cccc2Cl)c1COc1ccc(-c2nc3ccc(C(=O)O)cc3n2C)c(Cl)c1 | Toxic | Toxic | 
 |  |  | CC(C)c1onc(-c2c(Cl)cccc2Cl)c1COc1ccc(-c2nc3ccc(C(=O)O)cc3n2Cc2ccc(F)cc2)cc1 | Toxic | Toxic | 
 |  |  | CC(C)c1onc(-c2c(Cl)cccc2Cl)c1COc1ccc(-c2nc3ccc(C(=O)O)cc3n2C2CCCCCC2)cc1 | Toxic | Toxic | 
 |  |  | CC(C)c1onc(-c2c(Cl)cccc2Cl)c1COc1ccc(-c2nc3ccc(C(=O)O)cc3n2-c2ccc(F)cc2)cc1 | Toxic | Toxic | 
 |  |  | CC(C)Cn1c(-c2ccc(OCc3c(-c4c(Cl)cccc4Cl)noc3C(C)C)cc2)nc2ccc(C(=O)O)cc21 | Toxic | Toxic | 

Source: ChEMBL document CHEMBL4622925, “N1-Substituted benzimidazole scaffold for farnesoid X receptor (FXR) agonists accompanying prominent selectivity against vitamin D receptor (VDR)” (Bioorg Med Chem, 2020)
